Published values from different studies.
Protocols differ between the studies behind these lines.
RORC: Nuclear receptor ROR-gamma (RORC, Homo sapiens, UniProt P51449)
Toll-like receptor 1/2: Toll-like receptor 1/2 (Homo sapiens, UniProt O60603+Q15399)
Chymotrypsinogen A: Chymotrypsinogen A (Bos taurus, UniProt P00766)

SMILES	target	assay	setting	quantity	result
O=S(=O)(c1cccc(C(F)(F)F)c1)N1CCc2ccc(OCc3c(Cl)cccc3Cl)cc21	RORC	ligand displacement, radioligand		IC50	130 nM
CNc1ccc(C#N)cc1-n1cnc(-c2ccc([N+](=O)[O-])cc2)c1	Toll-like receptor 1/2	reporter gene, agonist		EC50	11000 nM
CCCC[C@H](NC(=O)[C@H](CCC(N)=O)NC(=O)[C@H](CO)NC(=O)[C@H](Cc1ccccc1)NC(=O)CCCCCN)C(=O)N[C@@H](CCCBr)B1O[C@@H]2C[C@@H]3C[C@@H](C3(C)C)[C@]2(C)O1	Chymotrypsinogen A	enzyme activity, inhibitor, fluorescence		Ki	496 nM
Cc1cnc(-c2ccc(-c3ccc(NC(=O)Nc4c(F)cc(F)cc4F)cc3F)c3c2C(=O)NC3)[nH]1	Serine/threonine-protein kinase 24 (STK24, Homo sapiens, UniProt Q9Y6E0)	enzyme activity, inhibitor		IC50	41.5 nM
Cc1cc2nc3c(=O)[nH]c(=O)nc-3n(C[C@H](O)[C@H](O)[C@H](O)COP(=O)(O)OP(=O)(O)OC[C@H]3O[C@@H](n4cnc5c(N)ncnc54)[C@H](O)[C@@H]3O)c2cc1C	Pumilio homolog 2 (Homo sapiens, UniProt Q8TB72)	binding	lysate	Kd	15 nM
O=S(=O)(c1cccc(C(F)(F)F)c1)N1c2cc(OCc3c(Cl)cncc3Cl)ccc2CC1C(F)(F)F (centres unmarked)	RORC	ligand displacement, radioligand		IC50	150 nM
CNc1nc(I)nc2c1ncn2[C@H]1C[C@H](OP(=O)(O)O)[C@]2(COP(=O)(O)O)C[C@H]12	P2Y purinoceptor 1 (Rattus norvegicus, UniProt P49651)	calcium signal, antagonist		Kb	5.4 nM
CNc1ccc([N+](=O)[O-])cc1-n1cnc(-c2ccc(C(C)(C)C)cc2)c1	Toll-like receptor 1/2	reporter gene, agonist		EC50	150 nM
Cc1cccc(C)c1COc1ccc2c(c1)N(S(=O)(=O)c1cccc(C(F)(F)F)c1)CC2	RORC	ligand displacement, radioligand		IC50	230 nM
CCCC[C@H](NC(=O)[C@H](CCC(N)=O)NC(=O)[C@H](CO)NC(=O)C[C@@H](Cc1ccc2ccccc2c1)NC(=O)CCCCCN)C(=O)N[C@@H](CCCBr)B(O)O	Chymotrypsinogen A	enzyme activity, inhibitor, fluorescence		Ki	506 nM
CNc1ccc([N+](=O)[O-])cc1-n1cnc(-c2ccc(F)cc2)c1	Toll-like receptor 1/2	reporter gene, agonist		EC50	2780 nM
CC(C)C[C@H](NC(=O)[C@H](Cc1ccccc1)NC(=O)[C@@H](N)Cc1ccc(O)cc1)C(=O)N[C@@H](Cc1ccccc1)C(=O)N[C@@H](CCCNC(=N)N)C(=O)N1CCC[C@H]1C(=O)N[C@@H](CCCNC(=N)N)C(=O)N[C@@H](CC(N)=O)C(N)=O	Neuromedin-U receptor 1 (Mus musculus, UniProt O55040)	β-arrestin recruitment, agonist		EC50	11.5 nM
NC(=O)C1=CN([C@@H]2O[C@H](COP(=O)(O)OP(=O)(O)OC[C@H]3O[C@@H](n4cnc5c(N)ncnc54)[C@H](O)[C@@H]3O)[C@@H](O)[C@H]2O)C=CC1	ADH1 (Saccharomyces cerevisiae, UniProt P00330, H16R)	enzyme activity, inhibitor		Ki	12000 nM
CNc1ccc([N+](=O)[O-])cc1-n1cnc(-c2cc(F)c(F)cc2F)c1	Toll-like receptor 1/2	reporter gene, agonist		EC50	> 100000 nM
O=S(=O)(c1cccc(C(F)(F)F)c1)N1CCc2ccc(OCc3c(F)cncc3Cl)cc21	RORC	ligand displacement, radioligand		IC50	230 nM
CCCCc1ccc(-c2cn(-c3cc([N+](=O)[O-])ccc3NC)cn2)cc1	Toll-like receptor 1/2	reporter gene, agonist		EC50	230 nM
O=C(CCn1cc(CN2CCN(c3cc4c(cc3F)c(=O)c(C(=O)O)cn4C3CC3)CC2)nn1)Nc1ccc(S[C@@H]2O[C@H](CO)[C@H](O)[C@H](O)[C@H]2O)cc1	PA-I galactophilic lectin (lecA, Pseudomonas aeruginosa, UniProt Q05097)	ligand displacement, FP		Ki	4290 nM
CNc1ccc(C(=O)OC)cc1-n1cnc(-c2ccc(C(F)(F)F)cc2)c1	Toll-like receptor 1/2	reporter gene, agonist		EC50	> 100000 nM
OC[C@@H]1[C@@H](O)[C@H](O)[C@@H](O)[C@@H]2O[C@H]12	Beta-glucosidase (GBA2, Homo sapiens, UniProt Q9HCG7)	enzyme activity, inhibitor	pH 5.5, lysate	IC50	350 nM
CCOCc1nc(O)c(-c2nnc(Cc3ccc(Cl)cn3)o2)c(O)c1-c1c(OC)cccc1OC	Apelin receptor (Aplnr, Mus musculus, UniProt Q9WV08)	cAMP, agonist		EC50	0.03 nM
